# pKi: −log10 of the molar value.
# What was measured:
# Format in all cases: cell-based
# [1] = molecular target: T1, GABA-A receptor; alpha-2/beta-3/gamma-2 (Homo sapiens, UniProt P18507+P28472+P47869); assay: Inhibition of [3H]Ro-151788 binding to recombinant human gamma-aminobutyric acid A receptor alpha-2-beta-3-gamma-2 subtype expressed in L (tk-) cells
# T1 sequence (P18507 whole entry): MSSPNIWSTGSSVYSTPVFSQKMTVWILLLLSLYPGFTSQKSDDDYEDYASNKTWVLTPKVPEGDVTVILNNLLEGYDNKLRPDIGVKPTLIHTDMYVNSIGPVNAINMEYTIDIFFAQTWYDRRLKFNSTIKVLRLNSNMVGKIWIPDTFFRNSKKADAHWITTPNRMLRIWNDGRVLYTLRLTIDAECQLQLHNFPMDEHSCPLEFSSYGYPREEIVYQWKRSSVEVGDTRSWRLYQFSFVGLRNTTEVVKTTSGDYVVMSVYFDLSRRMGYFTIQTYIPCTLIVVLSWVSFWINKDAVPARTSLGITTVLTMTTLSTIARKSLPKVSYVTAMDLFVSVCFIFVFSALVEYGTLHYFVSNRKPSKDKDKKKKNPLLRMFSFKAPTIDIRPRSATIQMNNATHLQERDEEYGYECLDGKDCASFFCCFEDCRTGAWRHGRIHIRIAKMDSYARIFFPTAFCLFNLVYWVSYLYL
# T1 sequence (P28472 whole entry): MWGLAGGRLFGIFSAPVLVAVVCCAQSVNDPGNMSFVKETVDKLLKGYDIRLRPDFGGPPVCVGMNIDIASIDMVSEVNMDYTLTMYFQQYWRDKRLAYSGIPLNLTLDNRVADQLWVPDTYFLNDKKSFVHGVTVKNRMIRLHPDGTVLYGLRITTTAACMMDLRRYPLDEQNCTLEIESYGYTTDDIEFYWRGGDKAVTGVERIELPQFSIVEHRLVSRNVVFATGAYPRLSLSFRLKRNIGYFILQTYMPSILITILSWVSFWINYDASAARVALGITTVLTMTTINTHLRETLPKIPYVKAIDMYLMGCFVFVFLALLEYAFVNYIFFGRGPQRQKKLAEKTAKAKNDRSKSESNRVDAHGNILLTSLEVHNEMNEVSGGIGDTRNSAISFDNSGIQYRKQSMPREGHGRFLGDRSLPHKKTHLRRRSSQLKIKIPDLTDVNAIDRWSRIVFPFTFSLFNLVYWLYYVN
# T1 sequence (P47869 whole entry): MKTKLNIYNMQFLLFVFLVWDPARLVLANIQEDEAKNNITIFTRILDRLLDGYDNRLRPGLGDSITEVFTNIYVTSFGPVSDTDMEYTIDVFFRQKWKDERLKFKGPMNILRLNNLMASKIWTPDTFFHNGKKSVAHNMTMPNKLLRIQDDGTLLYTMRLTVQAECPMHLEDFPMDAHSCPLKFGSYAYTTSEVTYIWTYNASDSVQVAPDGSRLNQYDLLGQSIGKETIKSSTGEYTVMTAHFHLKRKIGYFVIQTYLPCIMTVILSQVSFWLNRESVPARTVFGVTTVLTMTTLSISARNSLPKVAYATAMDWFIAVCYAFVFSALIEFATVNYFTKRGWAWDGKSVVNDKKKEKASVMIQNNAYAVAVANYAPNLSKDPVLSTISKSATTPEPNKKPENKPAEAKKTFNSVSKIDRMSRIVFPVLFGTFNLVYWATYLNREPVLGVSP
# [2] = molecular target: T2, GABA-A receptor; alpha-1/beta-3/gamma-2 (Homo sapiens, UniProt P14867+P18507+P28472); assay: Inhibition of [3H]Ro-151788 binding to recombinant human gamma-aminobutyric-acid A receptor alpha-1-beta-3-gamma-2 subtype expressed in L (tk-) cells
# T2 sequence (P14867 whole entry): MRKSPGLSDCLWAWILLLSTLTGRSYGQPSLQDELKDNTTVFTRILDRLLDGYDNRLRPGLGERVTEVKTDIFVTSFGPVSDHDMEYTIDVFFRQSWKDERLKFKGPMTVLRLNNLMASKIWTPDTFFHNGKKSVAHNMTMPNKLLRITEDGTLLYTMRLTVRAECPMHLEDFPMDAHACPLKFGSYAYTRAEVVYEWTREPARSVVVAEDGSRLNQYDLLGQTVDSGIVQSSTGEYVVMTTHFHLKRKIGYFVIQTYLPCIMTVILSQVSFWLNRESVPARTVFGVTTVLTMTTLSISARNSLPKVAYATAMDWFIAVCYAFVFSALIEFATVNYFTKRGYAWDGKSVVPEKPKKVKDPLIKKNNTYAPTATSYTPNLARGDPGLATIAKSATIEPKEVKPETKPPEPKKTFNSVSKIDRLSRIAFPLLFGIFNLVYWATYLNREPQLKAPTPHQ
# T2 sequence (P18507 whole entry): T1 sequence (P18507 whole entry)
# T2 sequence (P28472 whole entry): T1 sequence (P28472 whole entry)
# [3] = molecular target: T3, GABA-A receptor; alpha-3/beta-3/gamma-2 (Homo sapiens, UniProt P18507+P28472+P34903); assay: Inhibition of [3H]Ro-151788 binding to recombinant human gamma-aminobutyric-acid A receptor alpha-3-beta-3-gamma-2 subtype expressed in L (tk-) cells
# T3 sequence (P18507 whole entry): T1 sequence (P18507 whole entry)
# T3 sequence (P28472 whole entry): T1 sequence (P28472 whole entry)
# T3 sequence (P34903 whole entry): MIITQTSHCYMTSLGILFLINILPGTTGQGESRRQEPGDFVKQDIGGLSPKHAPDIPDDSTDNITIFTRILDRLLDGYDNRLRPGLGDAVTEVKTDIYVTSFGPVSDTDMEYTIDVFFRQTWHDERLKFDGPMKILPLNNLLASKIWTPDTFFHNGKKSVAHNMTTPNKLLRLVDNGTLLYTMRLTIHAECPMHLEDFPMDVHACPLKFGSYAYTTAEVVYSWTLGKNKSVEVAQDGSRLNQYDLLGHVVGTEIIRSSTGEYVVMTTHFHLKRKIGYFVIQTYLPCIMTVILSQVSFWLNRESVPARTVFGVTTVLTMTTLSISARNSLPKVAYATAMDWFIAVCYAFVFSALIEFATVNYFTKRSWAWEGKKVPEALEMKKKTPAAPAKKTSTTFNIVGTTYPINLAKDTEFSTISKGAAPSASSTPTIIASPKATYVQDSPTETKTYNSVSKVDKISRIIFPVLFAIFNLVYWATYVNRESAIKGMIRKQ
# [4] = molecular target: T4, GABA-A receptor; alpha-5/beta-3/gamma-2 (Homo sapiens, UniProt P18507+P28472+P31644); assay: Inhibition of [3H]Ro-151788 binding to recombinant human gamma-aminobutyric-acid A receptor alpha-5-beta-3-gamma-2 subtype expressed in L (tk-) cells
# T4 sequence (P18507 whole entry): T1 sequence (P18507 whole entry)
# T4 sequence (P28472 whole entry): T1 sequence (P28472 whole entry)
# T4 sequence (P31644 whole entry): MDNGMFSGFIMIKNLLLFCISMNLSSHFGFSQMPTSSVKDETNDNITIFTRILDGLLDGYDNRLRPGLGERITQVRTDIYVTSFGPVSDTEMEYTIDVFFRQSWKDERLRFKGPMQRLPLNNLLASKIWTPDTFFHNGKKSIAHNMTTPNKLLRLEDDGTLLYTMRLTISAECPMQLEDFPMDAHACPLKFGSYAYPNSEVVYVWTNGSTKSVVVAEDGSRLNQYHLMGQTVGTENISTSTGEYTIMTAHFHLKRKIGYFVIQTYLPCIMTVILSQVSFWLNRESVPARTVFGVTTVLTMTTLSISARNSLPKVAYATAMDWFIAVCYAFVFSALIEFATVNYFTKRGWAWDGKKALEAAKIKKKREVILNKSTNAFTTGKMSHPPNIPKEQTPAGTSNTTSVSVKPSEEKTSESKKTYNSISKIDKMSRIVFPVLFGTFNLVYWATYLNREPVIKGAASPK
# [5] = molecular target: GABA-A receptor; alpha-1/beta-3/gamma-2 (Homo sapiens) (UniProt P14867+P18507+P28472); assay: Efficacy was measured as modulation of the current in response to GABA at hGABA alpha-1-beta-3-gamma-2 receptor expressed in Xenopus oocytes; conditions: Oocyte
# Procedure, shortened: (§1)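 Two-electrode voltage clamp on Xenopus oocytes expressing each receptor combination. […] Value is percent increase or decrease of the EC20 GABA current.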
# [6] = molecular target: GABA-A receptor; alpha-3/beta-3/gamma-2 (Homo sapiens) (UniProt P18507+P28472+P34903); assay: Efficacy was measured as modulation of the current in response to GABA at hGABA alpha-3-beta-3-gamma-2 receptor expressed in Xenopus oocytes; conditions: Oocyte; procedure, shortened: as §1
pKi [1],pKi [2],pKi [3],pKi [4],Efficacy [5],Efficacy [6],SMILES
8.01,7.89,8.41,9.30,77%,97%,COCCOc1cccnc1COc1nn2c(-c3ccccc3)nnc2c2c1C1CCC2CC1
7.72,7.03,7.74,8.70,41%,33%,Cc1ccnc(COc2nn3c(-c4ccccc4)nnc3c3c2C2CCC3CC2)c1
8.70,8.01,8.68,9.34,17%,7%,Cc1cccnc1COc1nn2c(-c3ccccc3)nnc2c2c1C1CCC2CC1
7.10,6.85,7.54,8.22,51%,43%,COc1cccc(-c2nnc3c4c(c(OCc5ccccn5)nn23)C2CCC4CC2)c1
8.40,7.96,8.77,9.00,–,17%,Cc1ccnc(COc2nn3c(-c4ccccc4)nnc3c3c2C2CCC3CC2)c1C
8.19,7.80,8.52,9.11,–,27%,c1ccc(-c2nnc3c4c(c(OCc5cnccn5)nn23)C2CCC4CC2)cc1
8.06,7.57,8.44,9.08,–,12%,Cc1ccc(C)c(COc2nn3c(-c4ccccc4)nnc3c3c2C2CCC3CC2)n1
7.77,7.25,7.82,8.92,100%,74%,Cc1ccc(COc2nn3c(-c4ccccc4)nnc3c3c2C2CCC3CC2)nc1
7.00,6.80,7.70,8.15,178%,132%,c1ccc(COc2cccnc2COc2nn3c(-c4ccccc4)nnc3c3c2C2CCC3CC2)cc1
7.47,7.15,7.72,8.07,–,20%,OCCCCOc1nn2c(-c3ccccc3)nnc2c2c1C1CCC2CC1
8.64,8.48,9.00,9.54,26%,23%,CCn1ccnc1COc1nn2c(-c3ccccc3)nnc2c2c1C1CCC2CC1
7.46,7.00,7.74,8.57,84%,27%,c1ccc(-c2nnc3c4c(c(OCc5nccs5)nn23)C2CCC4CC2)cc1
7.09,6.85,7.89,8.33,38%,17%,c1ccc(-c2nnc3c4c(c(OCc5ccncc5)nn23)C2CCC4CC2)cc1
8.04,7.77,8.62,9.19,–,8%,COc1cccnc1COc1nn2c(-c3ccccc3)nnc2c2c1C1CCC2CC1
8.23,7.89,8.77,9.27,–,17%,N#Cc1cccnc1COc1nn2c(-c3ccccc3)nnc2c2c1C1CCC2CC1
8.55,8.41,8.96,9.44,66%,46%,CCOc1cccnc1COc1nn2c(-c3ccccc3)nnc2c2c1C1CCC2CC1
7.37,6.89,7.72,8.57,76%,0%,c1ccc(-c2nnc3c4c(c(OCn5cccn5)nn23)C2CCC4CC2)cc1
8.47,8.47,9.15,9.70,34%,-2%,Cc1cnc(COc2nn3c(-c4ccccc4)nnc3c3c2C2CCC3CC2)c(C)c1
8.00,8.46,8.62,8.51,62%,52%,CCCc1cccnc1COc1nn2c(-c3ccccc3)nnc2c2c1C1CCC2CC1
8.28,7.96,8.55,9.41,–,22%,Cn1ncnc1COc1nn2c(-c3ccccc3)nnc2c2c1C1CCC2CC1
8.15,7.72,8.37,9.35,24%,24%,Cn1ccnc1COc1nn2c(-c3ccccc3)nnc2c2c1C1CCC2CC1
8.09,7.66,8.51,9.26,–,14%,c1ccc(-c2nnc3c4c(c(OCc5ccncn5)nn23)C2CCC4CC2)cc1
7.30,7.11,7.40,8.05,–,83%,CCCn1cnc(COc2nn3c(-c4ccccc4)nnc3c3c2C2CCC3CC2)n1

# — ChEMBL document CHEMBL1142695, “Discovery of functionally selective 7,8,9,10-tetrahydro-7,10-ethano-1,2,4-triazolo[3,4-a]phthalazines as GABA A receptor agonists at the alpha3 subunit” (J Med Chem, 2005)
